Results on 39 compounds are retold here after the M2OR odorant receptor database.

This assay concerns T1, A0A140T8K0.
T1 sequence (whole entry): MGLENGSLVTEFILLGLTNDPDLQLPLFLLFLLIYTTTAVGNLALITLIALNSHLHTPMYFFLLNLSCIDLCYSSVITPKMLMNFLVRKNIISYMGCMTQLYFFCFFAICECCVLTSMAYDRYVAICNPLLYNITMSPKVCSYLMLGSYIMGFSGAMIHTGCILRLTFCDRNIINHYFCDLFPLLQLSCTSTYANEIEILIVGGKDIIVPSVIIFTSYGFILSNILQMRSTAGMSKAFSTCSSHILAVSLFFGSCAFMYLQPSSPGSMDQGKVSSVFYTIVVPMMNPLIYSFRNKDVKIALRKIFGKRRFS
The following applies: stereoisomer not certain. Put shortly: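 Assay methods differ from source to source, frequently being transient luciferase assays in mammalian cell lines. For each receptor–molecule pair, the label responsive (active) applies when the original authors judged the measured signal statistically different from baseline, and non-responsive (inactive) applies otherwise.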
Turning to `O=C(O)C1CCC1`, the “odorant receptor agonist call” value was “inactive”.
The same measure for `CC(C)CS`: “inactive”.
In the case of `CCOC(=O)C(C)CC` (centres undefined) it was “inactive”.
In the case of `C=CC(=O)CCCCC` it was “inactive”; in that of `CCc1occc(=O)c1O`, “inactive”; in that of `CCCCCCCCC=CC=O`, “inactive”.
In the case of `COC(OC)c1ccccc1`, the “odorant receptor agonist call” value is “inactive”.
The same measure for `CCCCCCCCCCOC(C)=O`: “inactive”; for `CSSCc1ccco1`: “inactive”; for `CCCC=O`: “inactive”.
In the case of `CC(C)=CCCC(C)=CCOC(=O)C(C)C` it was “inactive”; in that of `CCCCCC(C)O` (centres undefined), “inactive”.
The same measure for `CCCCCC(=Cc1ccccc1)C(OC)OC`: “inactive”; for `CCCCCC(C=O)=Cc1ccccc1`: “inactive”.
For the compound `O=C(O)CCCCCCCCC(=O)O`, the “odorant receptor agonist call” value is “active”.
In the case of `CCc1ccc(O)cc1` it was “inactive”; in that of `O=C(O)CCCCCBr`, “inactive”.
The same measure for `CC1CCC(C(C)C)C(=O)C1` (centres undefined): “inactive”; for `O=C([O-])CCCCCCCC(=O)[O-].[H+].[H+]`: “inactive”; for `CCCCCCC=CC=O`: “inactive”.
The same measure for `CCCCCCC(=O)OCCCC`: “inactive”; for `CCCCCCCCCC=CC=O`: “inactive”; for `CC(CC=O)CCCC(C)(C)O` (centres undefined): “inactive”.
Turning to `C=C(C)C1CCC(C)C(O)C1` (centres undefined), the “odorant receptor agonist call” value is “inactive”.
In the case of `C=C(CC)CCCC(C)(C)O` it was “inactive”; in that of `CCCCCCCCCCCO`, “inactive”; in that of `CCSCC`, “inactive”.
The same measure for `c1ccc2ncccc2c1`: “inactive”; for `CC1(C)CC(=O)CC(=O)C1`: “inactive”; for `CCCO`: “inactive”.
In the case of `CCCCCC=CCCC=O` it was “inactive”; in that of `Cc1c(C)c(C)c(C=O)c(C)c1C`, “inactive”.
On to `CCC=CCCCCC=O`, for which the “odorant receptor agonist call” value was “inactive”.
Turning to `Cc1occc1SSc1ccoc1C`, the “odorant receptor agonist call” value was “inactive”.
For the compound `CCSSCC`, the “odorant receptor agonist call” value is “inactive”.
The same measure for `CCCCCCC(C)O` (centres undefined): “inactive”; for `CC(C)=C1CCC(C)CC1=O` (centres undefined): “inactive”.
In the case of `CCCCCCCOC(=O)C(C)C` it was “inactive”.
In the case of `COc1ccccc1` it was “inactive”.
